# Compound activity: PubChem BioAssay, several laboratories
# ALR inh: blocks human ALR sulfhydryl oxidase activity; P55789; purified ALR, DTT oxidation, H2O2 HRP-luminol luminescence; 290,000 tested, 3.8% active; inhibition, % (test concentration not listed);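 active = mean replicate inhibition above about 79%, with every replicate also reaching it, limit read from the data; inconclusive = only one of the two criteria met; inactive = mean below limit and not every replicate reaching it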
# NALP1 yeast inh: blocks the NALP1 inflammasome reconstituted in yeast | S. cerevisiae NALP1/ASC/caspase-1 growth, X-gal OD620, 72 h | 280,000 tested, 0.61% active | inhibition, % at 10 µM | AID 2071; in the data active = inhibition mostly above about 24%, no sharp cut-off; inactive = mostly below about 32%
# NALP3 yeast inh: blocks the NALP3 inflammasome reconstituted in yeast. Yeast reconstituted NLRP3/ASC/caspase-1, beta-gal luminescence, 24 h. inhibition, % at 10 µM. 330,000 tested, 0.39% active. AID 2825;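 active = inhibition of 50% or more; inactive = inhibition below 50%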
# ATG4B inhibitor: ATG4B (human) cysteine protease inhibition; ATG4B cleavage of LC3-PLA2, NBD-HPC fluorescence, 1 h; inhibition, % at 8.33 µM; 340,000 tested, 0.51% active; AID 504462; in the data active = inhibition above about 40%
# Calb FLC: affects C. albicans growth with fluconazole. C. albicans CaCi-2 (fluconazole-resistant clinical isolate) + fluconazole, Alamar Blue growth, 48 h. growth inhibition, % (concentration not given with the values). 300,000 tested, 0.57% active. AID 1979;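 active = growth inhibition above about 58% in most replicates, limit read from the data, passing the limit was not always enough; inconclusive = exactly half the replicates above a set limit; inactive = most replicates below a set limit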;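 note: all wells also contain fluconazole at 8 µg/ml as a sub-toxic cotreatment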
# UCH37 DUB inh: inhibitors of human deubiquitinating enzyme UCH37; Q9Y5K5; purified proteasome/UCH37, Ub-AMC cleavage fluorescence; inhibition, % (concentration not given with the values); 330,000 tested, 0.33% active; AID 588478;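 active = mean inhibition over replicate wells above about 20%, limit read from the data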
# Target sequence (Q9Y5K5 whole entry, looked up): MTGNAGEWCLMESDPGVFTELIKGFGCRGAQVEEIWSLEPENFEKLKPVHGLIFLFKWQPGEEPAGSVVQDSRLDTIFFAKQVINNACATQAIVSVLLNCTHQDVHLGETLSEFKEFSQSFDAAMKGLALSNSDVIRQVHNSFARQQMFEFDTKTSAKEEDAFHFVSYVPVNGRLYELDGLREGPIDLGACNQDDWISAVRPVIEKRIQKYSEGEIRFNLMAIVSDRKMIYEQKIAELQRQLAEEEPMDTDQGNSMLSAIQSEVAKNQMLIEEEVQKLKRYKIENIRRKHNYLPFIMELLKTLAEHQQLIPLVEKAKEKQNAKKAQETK
#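 assay system = human UCH37 enzyme supplied as purified proteasome complex | amount = proteasome at 0.15 nM in the dispensed enzyme solution | schedule = 30 min compound-proteasome preincubation then 25 min substrate reaction, room temperature | measured by = fluorescence, ex 355 nm, em 460 nm | benchmarks = no-proteasome wells (full inhibition) and compound-free wells (no inhibition)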
# NALP3 confirm: NALP3 inhibition confirmation in yeast; shares compounds with NALP3 yeast inh; yeast expressing human NALP3, luminescence; inhibition, % at 10 µM; 1,300 tested, 81% active; AID 435006; in the data active = inhibition above about 48%
# ATG4B confirm: ATG4B (human) inhibition, single-dose confirmed; ATG4B protease fluorescent substrate cleavage assay; inhibition, % at 8.33 µM; shares compounds with ATG4B inhibitor; 320 tested, 92% active; in the data active = inhibition above about 39%
# PLA2 ctr: PLA2 (human) inhibition in ATG4B counter-screen | inhibition, % at 8.33 µM | shares compounds with ATG4B inhibitor | purified PLA2, NBD-C6-HPC fluorescence, 45 min | 1,600 tested, 66% active; in the data active = inhibition above about 50%
# Target sequence (P04054 whole entry, looked up): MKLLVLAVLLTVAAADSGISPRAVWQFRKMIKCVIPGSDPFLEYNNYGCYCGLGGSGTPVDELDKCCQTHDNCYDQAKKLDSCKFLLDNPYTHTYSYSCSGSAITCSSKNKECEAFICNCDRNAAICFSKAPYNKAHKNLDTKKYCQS
# UCH37 reconfirm: UCH37 Ub-AMC cleavage inhibition, confirmed. shares compounds with UCH37 DUB inh. Proteasome-bound UCH37, Ub-AMC cleavage fluorescence. inhibition, % at 20 µM. 480 tested, 27% active. AID 624100;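 active = average inhibition over replicates above about 50%, so the earlier screening hit is confirmed, limit read from the data; inactive = the rest, counted as false positives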;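 note: based on cleavage rate fitted by regression over a 30 min kinetic read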
# Hits are given with their value; n = inactive; u = inconclusive; x = not tested or not shown. Shown are actives, neighbours in structure and some others; about 4.8% of the full set was active somewhere.
SMILES,ALR inh,NALP1 yeast inh,NALP3 yeast inh,ATG4B inhibitor,Calb FLC,UCH37 DUB inh,PLA2 ctr,others
O=C1N=C(N2CCCC2C(=O)O)S/C1=C\c1ccco1 (configuration not stated),n,n,n,n,n,43,x,UCH37 reconfirm=n
C=CCn1c(SCc2nc3scc(-c4ccccc4)c3c(=O)[nH]2)nnc1-c1ccccc1F,n,n,n,46,n,n,n,ATG4B confirm=62
CC(C)(C)c1ccc(OC(=O)c2ccccc2)cc1,n,n,n,68,n,n,64,
Cc1cccc(C=NNC(=O)c2ccc(NC(=O)c3ccc(F)cc3)cc2)n1,x,x,x,x,x,n,x,
COc1ccc(CCNc2nc(-c3ccco3)cc(C(F)(F)F)n2)cc1OC,n,n,n,n,u,n,x,
O=C(N/N=C/c1ccc(-c2ccc(S(=O)(=O)Nc3ncccn3)cc2)o1)c1cc2ccccc2cc1O,n,n,n,75,n,x,n,ATG4B confirm=n
O=C(NN=C1CC2CC=CC12)c1ccccc1Cl (configuration not stated),x,x,x,x,x,n,x,
Cc1c(/C(O)=C2\C(=O)C(=O)N(CCCN(C)C)C2c2cccs2)cnn1-c1ccccc1 (configuration not stated),x,x,x,n,x,35,x,UCH37 reconfirm=n
Cc1cc(NCc2ccc(F)cc2Cl)n2nnnc2n1,n,n,n,48,n,n,n,ATG4B confirm=70
COc1ccccc1N1CCN(C(=O)CCC(=O)N2CCN(c3ccccc3OC)CC2)CC1,u,n,n,n,n,n,x,
CC(=NNC(=O)CSc1nc2ccccc2[nH]1)c1ccncc1,x,x,x,x,x,n,x,
O=C(CCC1CCCC1)Nc1ccccc1-c1ccccc1,n,n,n,45,n,n,50,
CCCCCCCCCCCCCCCC[n+]1ccc(C(N)=O)cc1,n,96,53,n,x,68,x,NALP3 confirm=n;UCH37 reconfirm=71
CCC(C)c1ccc(C(C)NC(=S)NCc2ccc(F)cc2)cc1 (configuration not stated),n,n,n,63,n,n,78,
CCOC(=O)C1CCCc2c1[nH]c1c(C(N)=O)cccc21 (configuration not stated),n,n,n,n,n,53,x,UCH37 reconfirm=n
CC(NC(=O)c1ccc(CS(C)(=O)=O)cc1)C1CC2CCC1C2 (configuration not stated),n,n,n,n,n,n,x,
CCOc1cc(/C=C2/SC(=O)N(CC(=O)N3CCc4ccccc4C3)C2=O)ccc1OCC(=O)O,n,n,n,56,n,n,n,ATG4B confirm=67
C=CCN1C=CC(=C/C=C(/C#N)C(=O)OCC)C=C1,84,n,n,n,n,32,x,UCH37 reconfirm=n
O=C(CSc1nc2ccccc2c(=O)n1-c1ccc(Cl)cc1)N/N=C/C=C/c1ccccc1[N+](=O)[O-],n,n,n,54,n,x,n,ATG4B confirm=72
Nc1ccc2c(c1)C(=O)C(=O)c1ccccc1-2,n,n,n,78,n,99,n,ATG4B confirm=n;UCH37 reconfirm=101
O=C(Oc1ccccc1)c1ccccc1,x,x,x,n,x,n,x,
COc1cc(C=NNC(=O)C(N)=O)ccc1OCC(=O)N1C(C)CCCC1C (configuration not stated),x,x,x,x,x,n,x,
COc1ccc(/C=C2\SC(N3CCCCC3)=NC2=O)cc1OC,n,n,n,n,n,n,x,
Cc1ccc(-c2cc(=O)c3cc(C)ccc3[nH]2)cc1,n,n,n,72,n,n,n,
CN(c1cccc(NS(=O)(=O)c2ccccc2)c1)S(C)(=O)=O,n,n,n,n,n,n,x,
CC(CCc1ccc2c(c1)OCO2)=N/N=C1/NC(=O)CC(C(=O)Nc2ccc(C(=O)O)cc2)S1 (configuration not stated),x,x,x,x,x,n,x,
Cc1cc(NC(=O)CS(=O)(=O)c2c[nH]c3ccccc23)no1,n,n,n,n,n,n,x,
